Reference: ChEMBL document CHEMBL2375304, “Synthesis and anticancer activity of novel 2-pyridyl hexahyrocyclooctathieno[2,3-d]pyrimidine derivatives” (2013)

Experiments:
Type in all cases: functional
[1] = tested on: M14; experiment: Growth inhibition of human M14 cells at 10^-5 M after 48 hrs by Sulforhodamine B assay relative to control; conditions: M14, 48 h, read-out: GI
How it was run: (§1)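 Single-dose screen at 10⁻⁵ M. Cells are preincubated 24 h at 37 °C in 5% CO2, then exposed to the compound, diluted from a DMSO stock into medium with gentamicin, for 48 h. Adherent cells are fixed with cold TCA (final 10%) and suspension cells with TCA (final 16%). Cells are stained with 0.4% SRB in 1% acetic acid and bound dye is read at 515 nm. Percent growth inhibition is taken against control wells and time-zero plates.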

[2] = tested on: U-251; experiment: Growth inhibition of human U251 cells at 10^-5 M after 48 hrs by Sulforhodamine B assay relative to control; conditions: U-251, 48 h, read-out: GI
How it was run: (§2)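 Single-dose stage: compound tested at 10⁻⁵ M in the 49-cell-line panel. Cells grew 24 h at 37 °C, 5% CO₂ before drug addition. Drug stock was in DMSO at 400-fold, diluted in medium with gentamicin. After 48 h exposure, adherent cells were fixed with cold TCA (10% final) and stained with 0.4% SRB in 1% acetic acid. Dye was solubilized in 10 mM Tris, read at 515 nm. Growth percentage was taken relative to untreated control and time-zero plates.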

[3] = tested on: SNB-75; experiment: Growth inhibition of human SNB75 cells at 10^-5 M after 48 hrs by Sulforhodamine B assay relative to control; conditions: SNB-75, 48 h, read-out: GI
How it was run: (§3)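 Single-dose primary screen at 10⁻⁵ M across 49 lines. Cells were plated 24 h beforehand, with a TCA-fixed time-zero plate, then exposed 48 h at 37 °C, 5% CO2. Cells were fixed with cold TCA, stained with SRB and read at 515 nm. Percent growth was calculated against time-zero and untreated-control absorbances.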

[4] = tested on: SF-539; experiment: Growth inhibition of human SF539 cells at 10^-5 M after 48 hrs by Sulforhodamine B assay relative to control; conditions: SF-539, 48 h, read-out: GI; how it was run: as §3
[5] = tested on: HT-29; experiment: Growth inhibition of human HT-29 cells at 10^-5 M after 48 hrs by Sulforhodamine B assay relative to control; conditions: HT-29, 48 h, read-out: GI; how it was run: as §1
[6] = tested on: HCT-15; experiment: Growth inhibition of human HCT15 cells at 10^-5 M after 48 hrs by Sulforhodamine B assay relative to control; conditions: HCT-15, 48 h, read-out: GI; how it was run: as §1
[7] = tested on: HOP-62; experiment: Growth inhibition of human HOP62 cells at 10^-5 M after 48 hrs by Sulforhodamine B assay relative to control; conditions: HOP-62, 48 h, read-out: GI; how it was run: as §1
[8] = tested on: A549; experiment: Growth inhibition of human A549/ATCC cells at 10^-5 M after 48 hrs by Sulforhodamine B assay relative to control; conditions: A549, 48 h, read-out: GI; how it was run: as §1
[9] = tested on: MOLT-4; experiment: Growth inhibition of human MOLT4 cells at 10^-5 M after 48 hrs by Sulforhodamine B assay relative to control; conditions: MOLT-4, 48 h, read-out: GI; how it was run: as §3
[10] = tested on: ACHN; experiment: Growth inhibition of human ACHN cells at 10^-5 M after 48 hrs by Sulforhodamine B assay relative to control; conditions: read-out: GI; how it was run: as §1
[11] = Growth inhibition of human NCI-ADR-RES cells at 10^-5 M after 48 hrs by Sulforhodamine B assay relative to control; conditions: read-out: GI; how it was run: as §3
[12] = tested on: OVCAR-3; experiment: Growth inhibition of human OVCAR3 cells at 10^-5 M after 48 hrs by Sulforhodamine B assay relative to control; conditions: OVCAR-3, 48 h, read-out: GI; how it was run: as §3
[13] = tested on: UACC-62; experiment: Growth inhibition of human UACC62 cells at 10^-5 M after 48 hrs by Sulforhodamine B assay relative to control; conditions: UACC-62, 48 h, read-out: GI; how it was run: as §2
[14] = tested on: MDA-MB-468; experiment: Growth inhibition of human MDA-MB-468 cells after 48 hrs by Sulforhodamine B assay; conditions: MDA-MB-468, 48 h
How it was run: (§4)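 Cells were preincubated 24 h at 37 °C, 5% CO2, and a time-zero plate was TCA-fixed. Five concentrations were made by serial dilution from a DMSO stock (400-fold the top concentration) and incubated 48 h. Adherent cells were fixed with 10% final TCA and suspension cells with 16%. Plates were stained with 0.4% SRB and read at 515 nm. GI50 is the concentration giving 50% reduction in net protein increase versus control.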

[15] = tested on: BT-549; experiment: Growth inhibition of human BT549 cells after 48 hrs by Sulforhodamine B assay; conditions: BT-549, 48 h
How it was run: (§5)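 Five-concentration SRB assay using 10-fold or ½-log serial dilutions from a DMSO stock. Exposure is 48 h at 37 °C in 5% CO2 after 24 h preincubation. TCA fixation is followed by SRB staining and a reading at 515 nm. Percentage growth is computed from time-zero, control and treated absorbances. GI50 is the concentration where [(Ti−Tz)/(C−Tz)]×100 = 50, read from the plot against log concentration.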

[16] = tested on: Hs-578T; experiment: Growth inhibition of human Hs578T cells after 48 hrs by Sulforhodamine B assay; how it was run: as §5
[17] = tested on: MCF7; experiment: Growth inhibition of human MCF7 cells after 48 hrs by Sulforhodamine B assay; conditions: MCF7, 48 h; how it was run: as §5
[18] = tested on: DU-145; experiment: Growth inhibition of human DU145 cells after 48 hrs by Sulforhodamine B assay; conditions: DU-145, 48 h; how it was run: as §5
[19] = tested on: A498; experiment: Growth inhibition of human A498 cells after 48 hrs by Sulforhodamine B assay; conditions: A498, 48 h; how it was run: as §5
[20] = tested on: OVCAR-8; experiment: Growth inhibition of human OVCAR8 cells after 48 hrs by Sulforhodamine B assay; conditions: OVCAR-8, 48 h; how it was run: as §4
[21] = tested on: SK-MEL-5; experiment: Growth inhibition of human SK-MEL-5 cells after 48 hrs by Sulforhodamine B assay; conditions: SK-MEL-5, 48 h; how it was run: as §4
[22] = tested on: SNB-75; experiment: Growth inhibition of human SNB75 cells after 48 hrs by Sulforhodamine B assay; conditions: SNB-75, 48 h; how it was run: as §4
[23] = tested on: SW-620; experiment: Growth inhibition of human SW620 cells after 48 hrs by Sulforhodamine B assay; conditions: SW-620, 48 h; how it was run: as §4
[24] = tested on: HT-29; experiment: Growth inhibition of human HT-29 cells after 48 hrs by Sulforhodamine B assay; conditions: HT-29, 48 h; how it was run: as §5
[25] = Growth inhibition of human HCC2998 cells after 48 hrs by Sulforhodamine B assay; conditions: HCC 2998, 48 h; how it was run: as §5
[26] = tested on: NCI-H460; experiment: Growth inhibition of human NCI-H460 cells after 48 hrs by Sulforhodamine B assay; conditions: NCI-H460, 48 h; how it was run: as §4
[27] = tested on: HOP-92; experiment: Growth inhibition of human HOP92 cells after 48 hrs by Sulforhodamine B assay; conditions: HOP-92, 48 h; how it was run: as §5
[28] = tested on: NCI-H226; experiment: Growth inhibition of human NCI-H226 cells after 48 hrs by Sulforhodamine B assay; conditions: NCI-H226, 48 h; how it was run: as §4
[29] = tested on: MOLT-4; experiment: Growth inhibition of human MOLT4 cells after 48 hrs by Sulforhodamine B assay; conditions: MOLT-4, 48 h; how it was run: as §4
[30] = tested on: CCRF-CEM; experiment: Growth inhibition of human CCRF-CEM cells after 48 hrs by Sulforhodamine B assay; how it was run: as §5

SMILES	inhibition of growth at 10 µM [1]	inhibition of growth at 10 µM [2]	inhibition of growth at 10 µM [3]	inhibition of growth at 10 µM [4]	inhibition of growth at 10 µM [5]	inhibition of growth at 10 µM [6]	inhibition of growth at 10 µM [7]	inhibition of growth at 10 µM [8]	inhibition of growth at 10 µM [9]	inhibition of growth at 10 µM [10]	inhibition of growth at 10 µM [11]	inhibition of growth at 10 µM [12]	inhibition of growth at 10 µM [13]	GI50 [14]	GI50 [15]	GI50 [16]	GI50 [17]	GI50 [18]	GI50 [19]	GI50 [20]	other results
Clc1nc(-c2ccncc2)nc2sc3c(c12)CCCCCC3	-7.52%	-0.32%	9.59%	6.69%	-1.58%	0.89%	-9.05%	-3.56%	15.6%	-0.47%	-6.46%	-5.97%	6.14%	–	–	–	–	–	–	–	–
COc1ccc(N2CCN(c3nc(-c4ccccn4)nc4sc5c(c34)CCCCCC5)CC2)cc1	–	–	–	–	–	–	–	–	–	–	–	–	–	4.07 µM	6.92 µM	57.5 µM	3.16 µM	28.2 µM	3.31 µM	5.25 µM	GI50 [21]: 2.82 µM; GI50 [22]: 26.3 µM; GI50 [23]: 5.13 µM; GI50 [24]: 5.01 µM; GI50 [25]: 10.2 µM; GI50 [26]: 4.68 µM; GI50 [27]: 3.24 µM; GI50 [28]: 6.46 µM; GI50 [29]: 3.24 µM; GI50 [30]: 4.37 µM
Clc1nc(-c2ccccn2)nc2sc3c(c12)CCCCCC3	13.2%	2.82%	15%	2.75%	0.67%	15.8%	13.4%	0.18%	32.3%	120%	10.7%	-7.89%	4.04%	–	–	–	–	–	–	–	–
c1cc(-c2nc(N3CCOCC3)c3c4c(sc3n2)CCCCCC4)ccn1	-15.4%	21.9%	0.97%	15.8%	17.6%	20.8%	1.14%	24.9%	24.5%	17.1%	18.7%	15.4%	15.5%	–	–	–	–	–	–	–	–
NNc1nc(-c2ccccn2)nc2sc3c(c12)CCCCCC3	–	–	–	–	–	–	–	–	–	–	–	–	–	3.63 µM	9.77 µM	11 µM	3.8 µM	9.55 µM	1.86 µM	4.37 µM	GI50 [21]: 3.16 µM; GI50 [22]: 12.6 µM; GI50 [23]: 4.57 µM; GI50 [24]: 5.5 µM; GI50 [25]: 8.32 µM; GI50 [26]: 4.17 µM; GI50 [27]: 3.55 µM; GI50 [28]: 10.2 µM; GI50 [29]: 3.63 µM; GI50 [30]: 4.47 µM
NNc1nc(-c2ccncc2)nc2sc3c(c12)CCCCCC3	-11.9%	6.15%	18.8%	-14.8%	13.2%	7.32%	4.03%	-1.81%	9.09%	8.69%	2.44%	-0.84%	10.8%	–	–	–	–	–	–	–	–
